From ChEMBL document CHEMBL1146375, “Synthetic studies on novel benzimidazolopeptides with antimicrobial, cytotoxic and anthelmintic potential” (2007)
In brackets after ≈: the same amount, converted by molar mass. Residues, ends and D or L forms follow the SMILES beside them. *: point of attachment. X1 = Cc1cc2nc(-c3ccc(O)c(C(=O)*)c3)[nH]c2cc1C

Assays:
Bacillus subtilis [1] = assay: Antibacterial activity against Bacillus subtilis NCIM 2063 after 18 hrs by disc diffusion method; format: functional
Outline: (§1)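 Modified Kirby-Bauer disc diffusion. Plates inoculated with spore suspension (about 6 × 10⁴ spores mL^-1). Sterile 6 mm paper discs carried test samples at 10 mg mL^-1; ciprofloxacin disc as reference, DMF disc as negative control. Plates held 18 h at 37 °C. Inhibition zone diameters (mm) averaged over triplicate sets.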

Staphylococcus aureus [2] = assay: Antibacterial activity against Staphylococcus aureus NCIM 2079 after 18 hrs by disc diffusion method; format: functional; outline: as §1
Pseudomonas aeruginosa [3] = assay: Antibacterial activity against Pseudomonas aeruginosa NCIM 2034 after 18 hrs by disc diffusion method; format: functional; outline: as §1
Escherichia coli [4] = assay: Antibacterial activity against Escherichia coli NCIM 2065 after 18 hrs by disc diffusion method; format: functional; outline: as §1
Candida albicans [5] = assay: Antifungal activity against Candida albicans MUCC 29 after 48 hrs by disc diffusion method; format: functional
Outline: (§2)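 Agar well diffusion on plates inoculated with spore suspension in normal saline from cultures on Sabouraud's broth. Wells punched and loaded with test samples or griseofulvin at 10 mg mL^-1, with DMSO as negative control. Incubated 48 h at 37 °C.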

Microsporum audouinii [6] = assay: Antifungal activity against Microsporum audouinii MUCC 545 after 48 hrs by disc diffusion method; format: functional; outline: as §2
Trichophyton benhamiae [7] = assay: Antifungal activity against Trichophyton mentagrophytes MUCC 665 after 48 hrs by disc diffusion method; format: functional, Arthroderma benhamiae; outline: as §2
Aspergillus niger = assay: Antifungal activity against Aspergillus niger MUCC 177 after 48 hrs by disc diffusion method; format: functional; outline: as §2
Bacillus subtilis [8] = assay: Antibacterial activity against Bacillus subtilis NCIM 2063 after 18 hrs by tube dilution method; format: functional; conditions: NCIM 2063, 18 h
Outline: (§3)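 Tube dilution MIC. Stock diluted in sterile broth to seven concentrations from 200 to 3.1 […]. Each tube inoculated with one loopful of test bacterium and incubated 18 h at 37 °C. MIC read from presence or absence of growth.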

Staphylococcus aureus [9] = assay: Antibacterial activity against Staphylococcus aureus NCIM 2079 after 18 hrs by tube dilution method; format: functional; conditions: NCIM 2079, 18 h; outline: as §3
Pseudomonas aeruginosa [10] = assay: Antibacterial activity against Pseudomonas aeruginosa NCIM 2034 after 18 hrs by tube dilution method; format: functional; conditions: NCIM 2034, 18 h; outline: as §3
Escherichia coli [11] = assay: Antibacterial activity against Escherichia coli NCIM 2065 after 18 hrs by tube dilution method; format: functional; conditions: NCIM 2065, 18 h
Candida albicans [12] = assay: Antifungal activity against Candida albicans MUCC 29 after 48 hrs by tube dilution method; format: functional
Outline: (§4)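 Tube dilution MIC as for bacteria (seven concentrations, 200–3.1 […]), with DMSO in place of DMF. Tubes inoculated with fungal culture and incubated 48 h at 37 °C. MIC read from presence or absence of growth.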

Microsporum audouinii [13] = assay: Antifungal activity against Microsporum audouinii MUCC 545 after 48 hrs by tube dilution method; format: functional; outline: as §4
Trichophyton benhamiae [14] = assay: Antifungal activity against Trichophyton mentagrophytes MUCC 665 after 48 hrs by tube dilution method; format: functional, Arthroderma benhamiae; outline: as §4
Eudrilus [15] = assay: Anthelmintic activity against Eudrilus sp. assessed as mean paralyzing time; format: functional
Outline: (§5)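 Earthworms exposed to test suspensions at 2 mg mL^-1 (0.2% w/v), made by triturating compound with Tween 80 (0.5%) and distilled water, then mechanically stirred 30 min. Mebendazole suspension prepared alike as reference. Paralysis and death times recorded; death confirmed by no movement in 50 °C water. Means from triplicate sets.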

Eudrilus [16] = assay: Anthelmintic activity against Eudrilus sp. assessed as mean death time; format: functional
Outline: (§6)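 Earthworms exposed to test suspensions at 2 mg mL−1, prepared by triturating compound with Tween 80 (0.5%) and distilled water, stirring 30 min, then diluting to 0.2% w/v. Mebendazole suspension was made the same way. Death was confirmed by moving worms into 50 °C warm water and looking for movement. Mean death time (min) taken from triplicate sets.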

[17] = Growth inhibition of DLA cells at 500 ug/mL after 3 hrs; format: functional; conditions: Mus musculus
Outline: (§7)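 DLA and EAC cells passaged intraperitoneally in albino mice, harvested after 15–20 days and adjusted to 1 × 10⁶ cells/mL. Dilutions in Dulbecco's medium (500–31.25, some down to 3.91 µg/mL; 5-FU reference) mixed 1:1 with cells and held 3 h at 37 °C. Trypan blue exclusion gave % growth inhibition; CTC50 by graphical extrapolation.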

[18] = Growth inhibition of DLA cells at 250 ug/mL after 3 hrs; format: functional; conditions: Mus musculus; outline: as §7
[19] = Growth inhibition of DLA cells at 125 ug/mL after 3 hrs; format: functional; conditions: Mus musculus; outline: as §7
[20] = Growth inhibition of DLA cells at 62.5 ug/mL after 3 hrs; format: functional; conditions: Mus musculus; outline: as §7
[21] = Growth inhibition of DLA cells at 31.25 ug/mL after 3 hrs; format: functional; conditions: Mus musculus; outline: as §7
[22] = Growth inhibition of DLA cells after 3 hrs; format: functional; conditions: Mus musculus; outline: as §7
[23] = Growth inhibition of EAC cells at 500 ug/mL after 3 hrs; format: functional; conditions: Mus musculus, Ehrlich; outline: as §7
[24] = Growth inhibition of EAC cells at 250 ug/mL after 3 hrs; format: functional; conditions: Mus musculus, Ehrlich; outline: as §7
[25] = Growth inhibition of EAC cells at 125 ug/mL after 3 hrs; format: functional; conditions: Mus musculus, Ehrlich; outline: as §7
[26] = Growth inhibition of EAC cells at 62.5 ug/mL after 3 hrs; format: functional; conditions: Mus musculus, Ehrlich; outline: as §7
[27] = Growth inhibition of EAC cells at 31.25 ug/mL after 3 hrs; format: functional; conditions: Mus musculus, Ehrlich; outline: as §7
[28] = Growth inhibition of EAC cells after 3 hrs; format: functional; conditions: Mus musculus, Ehrlich; outline: as §7
[29] = Anthelmintic activity against Megascoplex konkanensis ICARBC 211 assessed as mean paralyzing time; format: functional; outline: as §5
[30] = Anthelmintic activity against Megascoplex konkanensis ICARBC 211 assessed as mean death time; format: functional; outline: as §5
Pontoscolex corethrurus [31] = assay: Anthelmintic activity against Pontoscolex corethrurus ICARBC 408 assessed as mean paralyzing time; format: functional; outline: as §5
Pontoscolex corethrurus [32] = assay: Anthelmintic activity against Pontoscolex corethrurus ICARBC 408 assessed as mean death time; format: functional; outline: as §6
[33] = Growth inhibition of DLA cells at 15.63 ug/mL after 3 hrs; format: functional; conditions: Mus musculus; outline: as §7
[34] = Growth inhibition of DLA cells at 7.81 ug/mL after 3 hrs; format: functional; conditions: Mus musculus; outline: as §7
[35] = Growth inhibition of DLA cells at 3.91 ug/mL after 3 hrs; format: functional; conditions: Mus musculus; outline: as §7
[36] = Growth inhibition of EAC cells at 15.63 ug/mL after 3 hrs; format: functional; conditions: Mus musculus, Ehrlich; outline: as §7
[37] = Growth inhibition of EAC cells at 7.81 ug/mL after 3 hrs; format: functional; conditions: Mus musculus, Ehrlich; outline: as §7
[38] = Growth inhibition of EAC cells at 3.91 ug/mL after 3 hrs; format: functional; conditions: Mus musculus, Ehrlich; outline: as §7

| Compound | inhibition zone (IZ) (Bacillus subtilis [1]) [mm] | inhibition zone (IZ) (Staphylococcus aureus [2]) [mm] | inhibition zone (IZ) (Pseudomonas aeruginosa [3]) [mm] | inhibition zone (IZ) (Escherichia coli [4]) [mm] | inhibition zone (IZ) (Candida albicans [5]) [mm] | inhibition zone (IZ) (Microsporum audouinii [6]) [mm] | inhibition zone (IZ) (Trichophyton benhamiae [7]) [mm] | inhibition zone (IZ) (Aspergillus niger) [mm] | MIC (Bacillus subtilis [8]) [µg/mL] | MIC (Staphylococcus aureus [9]) [µg/mL] | MIC (Pseudomonas aeruginosa [10]) [µg/mL] | MIC (Escherichia coli [11]) [µg/mL] | MIC (Candida albicans [12]) [µg/mL] | MIC (Microsporum audouinii [13]) [µg/mL] | MIC (Trichophyton benhamiae [14]) [µg/mL] | Time (Eudrilus [15]) [min] | Time (Eudrilus [16]) [min] | inhibition at 62.5 µg/mL [20] [%] | inhibition at 31.25 µg/mL [21] [%] | CC50 [22] [µM] | other results |
| --- | --- | --- | --- | --- | --- | --- | --- | --- | --- | --- | --- | --- | --- | --- | --- | --- | --- | --- | --- | --- | --- |
| COC(=O)[C@H](CCCNC(=N)N[N+](=O)[O-])NC(=O)[C@@H]1CCCN1C(=O)c1cc(I)c(-c2nc3cc(C)c(C)cc3[nH]2)c(I)c1 | 17 | 12 | 27 | 18 | 23 | 10 | 12 | 14 | 6 (≈ 7.23 µM) | 12.5 (≈ 15.1 µM) | 6 (≈ 7.23 µM) | 12.5 (≈ 15.1 µM) | 6 (≈ 7.23 µM) | 25 (≈ 30.1 µM) | 6 (≈ 7.23 µM) | 19.43 | 30.02 | 28.9 | 15.8 | 114 | inhibition at 500 µg/mL [17]: 84.2%; inhibition at 250 µg/mL [18]: 68.4%; inhibition at 125 µg/mL [19]: 52.6%; inhibition at 500 µg/mL [23]: 100%; inhibition at 250 µg/mL [24]: 100%; inhibition at 125 µg/mL [25]: 100%; inhibition at 62.5 µg/mL [26]: 35.7%; inhibition at 31.25 µg/mL [27]: 21.4%; CC50 [28]: 84.3 µM; TIME [29]: 0.299 h; TIME [30]: 0.439 h; Time (Pontoscolex corethrurus [31]): 22.77 min; Time (Pontoscolex corethrurus [32]): 34.45 min |
| COC(=O)[C@H](Cc1cnc[nH]1)NC(=O)[C@H](Cc1cnc[nH]1)NC(=O)c1cc(-c2nc3cc(C)c(C)cc3[nH]2)ccc1O | 13 | 11 | 21 | 17 | 20 | 11 | 15 | 17 | 6 (≈ 10.5 µM) | 12.5 (≈ 21.9 µM) | 6 (≈ 10.5 µM) | 12.5 (≈ 21.9 µM) | 6 (≈ 10.5 µM) | 6 (≈ 10.5 µM) | 6 (≈ 10.5 µM) | 10.38 | 21.78 | 15.8 | 7.89 | > 877 | inhibition at 500 µg/mL [17]: 36.8%; inhibition at 250 µg/mL [18]: 31.6%; inhibition at 125 µg/mL [19]: 21%; inhibition at 500 µg/mL [23]: 21.4%; inhibition at 250 µg/mL [24]: 14.3%; inhibition at 125 µg/mL [25]: 7.14%; inhibition at 62.5 µg/mL [26]: 7.14%; inhibition at 31.25 µg/mL [27]: 3.57%; CC50 [28]: > 877 µM; TIME [29]: 0.175 h; TIME [30]: 0.305 h; Time (Pontoscolex corethrurus [31]): 12.22 min; Time (Pontoscolex corethrurus [32]): 23.75 min |
| COC(=O)[C@H](Cc1cnc[nH]1)NC(=O)CNC(=O)[C@H](Cc1c[nH]c2ccccc12)NC(=O)CNC(=O)c1cc(-c2nc3cc(C)c(C)cc3[nH]2)ccc1O (X1-GWGH-OMe) | 12 | 9 | 23 | 17 | 17 | 10 | 15 | 15 | 6 (≈ 8.18 µM) | 12.5 (≈ 17 µM) | 6 (≈ 8.18 µM) | 12.5 (≈ 17 µM) | 6 (≈ 8.18 µM) | 6 (≈ 8.18 µM) | 6 (≈ 8.18 µM) | 11.06 | 20.94 | 100 | 86.8 | 15.3 | inhibition at 62.5 µg/mL [26]: 100%; inhibition at 31.25 µg/mL [27]: 71.4%; CC50 [28]: 18.9 µM; inhibition at 15.63 µg/mL [33]: 55.3%; inhibition at 7.81 µg/mL [34]: 44.7%; inhibition at 3.91 µg/mL [35]: 26.3%; inhibition at 15.63 µg/mL [36]: 53.6%; inhibition at 7.81 µg/mL [37]: 35.7%; inhibition at 3.91 µg/mL [38]: 7.14%; TIME [29]: 0.157 h; TIME [30]: 0.291 h; Time (Pontoscolex corethrurus [31]): 14.34 min; Time (Pontoscolex corethrurus [32]): 26.21 min |
